Experimental data of several laboratories.
Compare with care: the assays were run in different laboratories.
BRAF: Serine/threonine-protein kinase B-raf (BRAF, Homo sapiens, UniProt P15056)
BRAF V600E: Serine/threonine-protein kinase B-raf (BRAF, Homo sapiens, UniProt P15056, V600E)

Compound | target | effect on | mode | method | tested at | inhibition [%]
COc1cc2ncnc(Nc3ccc(Oc4ccccc4)c(C)c3C)c2cc1OC | BRAF | enzyme activity | inhibitor |  | 1 µM | 11
Cc1ccc(N=Nc2sc(NN=C(CS(=O)(=O)c3ccccc3)c3ccc(C)cc3)nc2C)cc1 | BRAF V600E | enzyme activity | inhibitor | ATP luminescence | 10 µM | 87
CN(C)C1CCN(CC#Cc2nn(C3CCCC3)c3nc(NCc4ccccc4)ncc23)C1 (centres unmarked) | BRAF | enzyme activity | inhibitor | FRET | 10 µM | 1
O=C(CSc1nc2nccnc2c(=O)n1CCc1ccccc1)Nc1nccs1 | BRAF | enzyme activity | inhibitor |  | 10 µM | 9
CCOc1cc(-c2nncn2C)ccc1Nc1ncc2cc(C)nc(NCC(C)(C)C)c2n1 | BRAF | cell-free assay |  | TR-FRET | 1 µM | ≤ 15
CN1CC(Oc2cnc(C#N)cc2-c2ccn3nc(NC(=O)C4CC4)cc3c2)C1 | BRAF | enzyme activity | inhibitor |  | 1 µM | 2
CS(=O)(=O)Nc1cccc(-c2csc(NC(=O)CSc3nc4nccnc4c(=O)n3CCc3ccccc3)n2)c1 | BRAF V600E | enzyme activity | inhibitor |  | 10 µM | 2
Cc1ccc(C(CS(=O)(=O)c2ccccc2)=NN=C2N=C(c3ccc(Br)cc3)CS2)cc1 | BRAF V600E | enzyme activity | inhibitor | ATP luminescence | 1 µM | 79
Cn1cncc1C1=CN(c2ncnc3[nH]cnc23)CCS1 | BRAF | enzyme activity | inhibitor | radiometric | 2 µM | 35.1
Cc1ccc(C(CS(=O)(=O)c2ccccc2)=NNC2=NC(=O)C(=NNc3ccc(Cl)cc3)S2)cc1 | BRAF V600E | enzyme activity | inhibitor | ATP luminescence | 10 µM | 83
COc1cc(-c2cc(-c3ccc(N4CCNCC4)cc3)cnc2N)cc(OC)c1OC | BRAF V600E | enzyme activity | inhibitor |  | 0.1 µM | 5
